Bioassay records from PubChem BioAssay.
Shown are actives, neighbours in structure and some others; about 4.9% of the full set was active somewhere.
STAT1 blocker – STAT1 signaling inhibition | inhibition, % at 5.5 µM | AID 920 | hit rate 0.35% among 200,000 | NIH 3T3 STAT1-luciferase reporter, IFN-gamma, luminescence;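 active = inhibition above a set limit, the mean inhibition across all tested compounds plus 3 SD, cut at about 34% in these data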;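 note: 0% = IFN-gamma with DMSO and 100% = IFN-gamma with 300 µM nifuroxazide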
APP 5'UTR act – APP 5'UTR luciferase reporter activation | SH-SY5Y APP 5'UTR luciferase reporter, luminescence; zero percent = DMSO vehicle wells | activation, % at 2 µM | hit rate 1% among 190,000 | AID 1276;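 active = activation above a set limit, based on mean plus 3 SD of controls, cut at about 140% in these data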
STAT1 act-1 – increases IFN-gamma driven STAT1 reporter signal | NIH 3T3 STAT1-luciferase reporter, luminescence; 100% = IFN-gamma alone, no compound | activation (% of control), % at 5.5 µM | hit rate 2.6% among 200,000 | AID 932;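 active = activation above the screen-wide mean activation plus 3 SD, cut at about 130% in these data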;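 note: raw ratio to IFN-gamma control signal so 100% means no change and 0% no light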
STAT3 act-1 – increases IL-6 driven STAT3 reporter signal; activation (% of control), % at 5.6 µM; hit rate 0.91% among 190,000; AID 871; U3A cells, IL-6 STAT3-luciferase reporter, luminescence; 100% = signal with IL-6 EC80 alone;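 active = activation above the screen-wide mean of compound activation plus 3 SD, cut at about 130% in these data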;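 note: 0% = background luminescence of wells with medium and substrate only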
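Material: STAT3-luciferase reporter U3A cells. Controls: IL-6-treated wells, 100% activation. Read-out: % activation versus median of IL-6-stimulated wells. Probe or stimulus: IL-6 stimulus at 33 ng/mL final. Timing: compound 1 h, then IL-6 6 h at 37 °C. Signal: reporter luminescence signal.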
NF-kB neuron act – NF-kB expression increase, human neuronal cells; hit rate 1.6% among 190,000; fold change at 12.5 µM; AID 1239; NF-kB reporter expression; active compounds read high; in the data active = fold change above about 3.3
STAT3 inh – STAT3 signaling inhibition; inhibition, % at 5.5 µM; hit rate 0.89% among 190,000; U3A cells, IL-6 STAT3-luciferase reporter, luminescence; host cell line lacks STAT1;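 active = inhibition above the mean inhibition across all screened compounds plus 3 SD, cut at about 44% in these data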;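 note: 0% = DMSO only wells and 100% = 100 µM nifuroxazide control wells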
STAT3 act-2 – confirmation of STAT3 signaling activators; hit rate 64% among 1,200; shares compounds with STAT3 act-1; potentiation (% of control), % at 5.7 µM; U3A STAT3-luciferase reporter, IL-6 potentiation, luminescence; U3A cells lack STAT1; 100 means same as IL-6 alone; AID 1267;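 active = percent activation of the STAT3 luciferase reporter above a set limit taken from the earlier primary screen, cut at about 130% in these data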;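 note: 0% = background signal of medium plus substrate and 100% = median of IL-6 with DMSO wells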
NFkB act STAT3ct – counter-screen for STAT3 activators: NF-kappaB activation; shares compounds with STAT3 act-1; human cells, NF-kappaB reporter activation; activation (% of control), % at 5.7 µM; hit rate 11% among 1,200; AID 1309; in the data active = activation above about 120%;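 note: reporter induced by TNF-alpha stimulation; 100% = median of stimulated DMSO wells and 0% = no signal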
STAT1 act-2 – STAT1 activation in STAT3 activator counter-screen; hit rate 13% among 1,200; NIH 3T3 STAT1-luciferase reporter, IFN-gamma, luminescence; AID 1318; activation (% of control), % at 5.7 µM; shares compounds with STAT3 act-1;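 active = activation above the solvent-only control well mean plus 3 SD, set per screening run, cut at about 120% in these data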;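 note: 100% = IFN-gamma with DMSO median signal so 100% means no change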
Starred values were filed as active, the others as inactive; i = inactive; . = not tested or not shown; + = active, no number.

SMILES	STAT1 blocker	APP 5'UTR act	STAT1 act-1	STAT3 act-1	NF-kB neuron act	STAT3 inh	STAT3 act-2	NFkB act STAT3ct	STAT1 act-2
CCN(C(=O)[C@@H]1CCCN1C(=O)c1cccs1)c1nc2cc(Cl)ccc2s1	6	9	95	101	1.1	1	.	.	.
O=C(c1cccn2c(=O)c3cc(Br)ccc3nc12)N1CCN(c2ccccn2)CC1	4	-3	96	106	1.2	-3	.	.	.
Nc1cccc(C2=Nc3cccc4cccc(c34)N2)c1	1	-4	99	147*	1.1	-63	157*	103	105
Cc1ccc(O)c(N=CC2=C(O)c3ccccc3C2=O)c1	-25	11	122	149*	4.2*	-49	138*	128*	105
Cc1ccc(C)c(C(=O)O/N=C(\N)c2ccc(Br)cc2)c1	8	10	92	155*	1.9	-61	150*	108	102
COc1ccccc1/C=N/N(C(C)=O)c1nc(-c2ccc(F)cc2)cs1	-21	24	119	194*	2.2	-110	185*	126*	150*
O=C(N/N=C/c1ccc(O)cc1)c1[nH]c2ccc(Br)cc2c1-c1ccccc1	-8	-94	108	143*	2.9	-45	112	165*	117
CC(C)C(NC(N)=O)C(=O)NC1CCCCC1 (stereo unspecified)	-4	-5	102	100	1.1	4	.	.	.
N/C(=N\OC(=O)c1cccc(Br)c1)c1ccccc1	-30	-4	127	158*	5.3*	-72	152*	131*	151*
COc1ccc(N=Cc2sc3ccccc3c2Cl)cc1	-29	-6	126	137*	1.5	-40	110	115	132*
CC(C)(O)C#Cc1ccc(CN2CCN(Cc3ccsc3)C(CCO)C2)s1 (stereo unspecified)	8	2	92	97	0.88	8	.	.	.
Cc1cc(NC(=O)CN2CC(C)OC(C)C2)n(-c2nc3ccccc3s2)n1 (stereo unspecified)	-2	-15	102	150*	1.3	-59	133*	102	102
CC(C)(C)C(=O)Cn1c(=O)n(-c2ccc(F)cc2F)c(=O)c2sccc21	3	25	96	100	1.2	2	.	.	.
CCCCS(=O)(=O)Nc1ccc2cn[nH]c2c1	-2	-22	100	143*	1.2	-47	139*	101	99
CCN(C(=O)c1ccc(C)c(Br)c1)c1ccccc1	5	-8	96	106	1.2	3	.	.	.
Cc1ccsc1-c1ccnc(-n2cccc2)n1	-5	8	105	146*	0.71	-43	128	105	102
CC(OC(=O)c1cccnc1SCc1cc(=O)n2ccccc2n1)c1ccccn1 (stereo unspecified)	-7	4	107	153*	0.96	-69	134*	100	99
COc1ccc(C2CC3(CC(C)(C)NC(=S)N3)Oc3cc(O)cc(C)c32)cc1OC (stereo unspecified)	-4	37	102	+	1.2	i	693*	118	121*
CSc1nnc2c(n1)c(C)nn2-c1ccc(C)cc1	2	1	96	149*	1.9	-56	161*	116	128*
Brc1cc(Br)c2nc(-c3cccs3)ccc2c1	-7	-6	107	145*	1.4	-48	133	115	125*
Cc1ccc(Nc2ncccc2C(N)=O)cc1	-30	82	127	88	3.3	18	.	.	.
COc1ccc(S(=O)(=O)NCC2CCC(C(=O)NCC(OC)OC)CC2)cc1 (stereo unspecified)	-9	16	108	113	1.2	-2	.	.	.
Cc1ccc(Sc2c(C=O)c3ccccc3n2C)cc1	11	4	90	157*	0.77	-63	128	81	87
CCNc1nc(SC(C(C)=O)C(C)=O)nc(N(C)C)n1	-3	8	102	113	1	-14	.	.	.
O=c1[nH]c2ccc(Cl)cc2c(-c2ccccc2)c1SC(=S)N1CCCCC1	1	-4	99	104	1.1	-1	.	.	.
SMILES	STAT1 blocker	APP 5'UTR act	STAT1 act-1	STAT3 act-1	NF-kB neuron act	STAT3 inh	STAT3 act-2	NFkB act STAT3ct	STAT1 act-2
COc1ccc(CNC(=O)C2CC(c3ccc(OC)cc3)=NO2)cc1 (stereo unspecified)	0	1	100	93	1.2	12	.	.	.
COc1cc(O)oc1C=Nc1ccccc1	-10	-2	109	90	1.1	13	.	.	.
CSc1nc(Cl)cc(N2CCOCC2)n1	0	20	100	100	1.3	5	.	.	.
CCC(=O)N1CCN(c2ccccc2NC(=O)COc2ccccc2Cl)CC1	6	5	95	156*	0.49	-61	143*	106	100
Cc1cc(C)cc(C(=O)NCCCc2ccccc2)c1	-2	2	100	98	0.92	12	.	.	.
Cn1c(CN2CCN(c3cccc(Cl)c3)CC2)nc2ccccc21	4	-8	100	139*	0.78	-42	123	108	104
CCC1=NN=C(c2ccc(F)cc2)C(c2c[nH]c3ccccc23)N1O (stereo unspecified)	-1	29	93	163*	1.9	-71	159*	104	112
CSc1nsc(/C=C/Nc2ccc(C)cc2)c1C#N	0	-15	103	137*	1	-45	136*	105	108
COc1ccc(Nc2c([N+](=O)[O-])ccc3c2=NC2(CCCCC2)N=3)cc1	-8	27	105	122	.	-20	.	.	.
CCNc1nc(NC(C)(C)C)nc(SC(C(C)=O)C(C)=O)n1	-3	3	104	141*	0.77	-44	119	117	110
CCOCC(=O)Nc1cc(C(=O)OC)cc(C(=O)OC)c1	-7	-9	106	110	1.2	-7	.	.	.
O=C(O)c1ccc(NC2=C/C(=N/S(=O)(=O)c3ccccc3)c3ccccc3C2=O)cc1	19	-6	83	155*	.	-55	131	99	101
Cc1ccc(NC(=O)C(C)c2ccc([N+](=O)[O-])cc2)cc1Cl (stereo unspecified)	-2	-1	102	103	0.85	-9	.	.	.
O=C1N(CN2CCN(Cc3ccccc3)CC2)c2ccccc2C12OCCCO2	-4	-22	102	102	1	-1	.	.	.
Cc1cccc(NC(=O)c2ccc([N+](=O)[O-])s2)c1C	8	-3	93	86	2.5	19	.	.	.
O=C(CSc1nnnn1-c1ccccc1)Nc1nsc(-c2ccc(Cl)cc2)n1	3	-4	99	85	0.56	22	.	.	.
